Results collected from several papers.
Compare with care: the assays were run in different laboratories.
Effect on: cell growth or viability

SMILES	cell line	test	setting	quantity	value
C[C@H](N)C(=O)Nc1ccccc1/N=c1\cc(-c2ccc3c(c2)OCCO3)oc2cc(F)ccc12	MCF7	CCK-8	1 µM	inhibition	3.33%
COc1ccc(NC(=O)Nc2ccc(-c3cn(Cc4ccc(Cl)cc4)nn3)cc2)cc1	MCF7	CCK-8	50 µM, 72 h	viability	99%
COc1ccc2/c(=N/c3ccccc3NC(=O)[C@@H](N)C(C)(C)C)cc(-c3ccc4c(c3)OCCO4)oc2c1	MCF7	CCK-8	1 µM	inhibition	8.1%
COc1ccc(NC(=O)Nc2ccc(-c3cn(Cc4ccc(C)cc4)nn3)cc2)cc1	MCF7	CCK-8	50 µM, 48 h	viability	81.1%
O=C(Nc1ccc(Cl)cc1)Nc1ccc(-c2cn(Cc3ccc(Br)cc3)nn2)cc1	MCF7	CCK-8	50 µM, 48 h	viability	93.7%
CN(C)CCNC(=O)c1ccc(-c2nc3ccc4[nH]ncc4c3c3c2CCCCC3)c(F)c1	NOMO-1		72 h	GI50	1.33 µM
COc1ccc2oc(-c3ccc4nc(N)oc4c3)c/c(=N\c3ccccc3NC(=O)CCN)c2c1	MCF7	CCK-8	1 µM	inhibition	15%
O=C(NCc1cn(Cc2ccc(Cl)cc2)nn1)Nc1ccccc1Br	MCF7	CCK-8	50 µM, 72 h	viability	88.6%
CNCCC(=O)Nc1ccccc1/N=c1\cc(-c2ccc3nc(N)oc3c2)oc2ccccc12	MCF7	CCK-8	1 µM	inhibition	31.9%
O=C(Nc1ccc(-c2cn(Cc3ccc(Br)cc3)nn2)cc1)Nc1ccccc1Br	MCF7	CCK-8	50 µM, 72 h	viability	103%
Cc1n[nH]c2ccc3nc(-c4ccc(C(=O)NCCN(C)C)cc4)c4c(c3c12)CCCCC4	NOMO-1		72 h	GI50	3.08 µM
O=C(C[C@@H](C(F)F)n1ccc(F)n1)N1CCC(O)(Cn2cnc3c(cnn3-c3ccc(F)cc3)c2=O)CC1	CAPAN-1	SRB	27.43 nM, 5 days	viability	66.3%
COc1ccc(NC(=O)Nc2ccc(-c3cn(Cc4cccc(Cl)c4)nn3)cc2)cc1	MCF7	CCK-8	50 µM, 72 h	viability	98.2%
O=C(Nc1ccc(Cl)cc1)Nc1ccc(-c2cn(Cc3ccc(Cl)cc3)nn2)cc1	MCF7	CCK-8	50 µM, 72 h	viability	98%
CC(C)(C)[C@H](N)C(=O)Nc1ccccc1/N=c1\cc(-c2ccc3c(c2)OCO3)oc2ccccc12	MCF7	CCK-8	1 µM	inhibition	21.3%
CC(C)(C)c1cc(NC(=O)Nc2ccc(-c3cn4c(n3)sc3cc(OCCN5CCOCC5)ccc34)cc2)no1	NOMO-1		72 h	GI50	> 10 µM
O=C(Nc1ccccc1/N=c1\cc(-c2ccc3c(c2)OCCO3)oc2cc(F)ccc12)N1CCOCC1	MCF7	CCK-8	1 µM	inhibition	16.7%
CN(C)CCNC(=O)c1ccc(-c2nc3ccc4[nH]ncc4c3c3c2CCCC3)c(F)c1	NOMO-1		72 h	GI50	3.08 µM
O=C(Nc1ccc(Cl)cc1)Nc1cccc(-c2cn(Cc3cccc(Cl)c3)nn2)c1	MCF7	CCK-8	50 µM, 72 h	viability	70.5%
Cc1ccccc1Cn1cc(-c2cccc(NC(=O)Nc3ccc(F)cc3)c2)nn1	MCF7	CCK-8	50 µM, 48 h	viability	100%
O=C(NCc1cn(Cc2ccc(Cl)cc2)nn1)Nc1ccc(Cl)cc1	MCF7	CCK-8	50 µM, 48 h	viability	80.8%
COc1ccc(NC(=O)NCc2cn(Cc3ccc(C)cc3)nn2)cc1	MCF7	CCK-8	50 µM, 72 h	viability	101%
COc1ccc2/c(=N/c3ccccc3NC(=O)[C@@H](N)C(C)(C)C)cc(-c3ccc4c(c3)OCO4)oc2c1	MCF7	CCK-8	1 µM	inhibition	14.2%
COc1ccc(NC(=O)NCc2cn(Cc3ccccc3C)nn2)cc1	MCF7	CCK-8	50 µM, 48 h	viability	96.3%
NC(=O)C1CCCN1C(=O)Nc1ccccc1/N=c1\cc(-c2ccc3c(c2)OCCO3)oc2cc(F)ccc12 (stereo not drawn)	MCF7	CCK-8	1 µM	inhibition	7.19%
Cc1n[nH]c2ccc3nc(-c4ccc(C(=O)NCCN(C)C)cc4F)c4c(c3c12)CCCCC4	NOMO-1		72 h	GI50	2.73 µM
O=C(Nc1ccc(Cl)cc1)Nc1cccc(-c2cn(Cc3cccc(Br)c3)nn2)c1	MCF7	CCK-8	50 µM, 48 h	viability	85.3%
